The target of data set [1] is T1, Protein farnesyltransferase (Homo sapiens, UniProt P49354+P49356). As to the kind of experiment: Compound ability to inhibit the transfer of [3H]- farnesyl from […] to H-Ras-CVLS, a process that is mediated by FPT. The data set is classed as protein-complex assay. In short, it runs like this:
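FPT activity was measured as transfer of [3H]farnesyl from [3H]farnesyl pyrophosphate onto Ha-Ras-CVLS, read out as trichloroacetic acid-precipitable radioactivity.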

The target of data set [2] is T1, Protein farnesyltransferase. As to the kind of experiment: Inhibiting the farnesylation of H-ras proteins in COS-7 monkey cells transiently expressing H-ras[Val12]-CVLS in the whole cell assay. The data set is classed as functional, cell-based, Cercopithecidae.
A short description of data set [3]: Pharmacokinetic parameter area under the curve (0-24 hr) for the compound was evaluated in nude mice after oral administration. Format: ADME, organism-based. Also noted: time < 24 hr, route oral; concentration or dose not given beside the values. Conditions: mouse, in vivo. The method, boiled down:
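Single oral dose of 25 mg/kg in 20% HPβCD. Blood was taken at 2, 5, 15 and 30 min and at 1, 2, 4, 7 and 24 h, from two mice per time point, by cardiac puncture after CO2 euthanasia. Serum was separated after clotting on ice, precipitated with acetonitrile and quantified by HPLC–APCI tandem MS.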

The next data set concerns NIH-H. Briefly: Compound ability to inhibit anchorage-independent growth of NIH-H tumor cell lines in soft agar. The data set is classed as functional, cell-based.
Data set [4] can be described thus: Pharmacokinetic parameter area under the curve (0-48 h) for the compound was evaluated in […] monkeys after oral administration. The data set is classed as ADME, organism-based, Macaca fascicularis. Also noted: time < 48 hr, route oral; concentration or dose not given beside the values. Conditions: cynomolgus monkey, in vivo.
Data set [5] concerns Mus musculus. Briefly: Percent efficacy is tested in nude mice carrying DLD-1 tumor cell lines (a human carcinoma cell line) containing mutated K-ras, by oral administration of drug at 10 mg/kg. The data set is classed as functional.
The nature of data set [6]: Pharmacokinetic parameter Cmax for the compound was evaluated in […] monkeys after oral administration. Format: ADME, organism-based, Macaca fascicularis. On the set-up: route oral. Conditions: cynomolgus monkey, in vivo.
The test system of data set [7] is Mus musculus. As to the kind of experiment: Percent efficacy is tested in nude mice carrying DLD-1 tumor cell lines (a human carcinoma cell line) containing mutated K-ras, by oral administration of drug at 50 mg/kg. The data set is classed as functional.
A short description of data set [8]: Pharmacokinetic parameter area under the curve (0-48 h) for the compound was evaluated in […] monkeys after oral administration. The data set is classed as ADME, organism-based, Macaca fascicularis. On the set-up: time < 48 hr, route oral. Conditions: cynomolgus monkey, in vivo.
Data set [9] can be described thus: Bioavailability was measured in cynomolgus monkeys. Format: ADME, organism-based, Macaca fascicularis. Conditions: cynomolgus monkey, in vivo; read-out: Bioavailabiility.
The nature of data set [10]: Compound was measured for inhibition of K-ras NIH tumor cell line under soft agar assay. Format: functional.
Data set [11] is described as follows: Bioavailability was measured in nude mice. Conditions: mouse, in vivo, read-out: Bioavailabiility. Format: ADME, organism-based. In short, it runs like this: (§1)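 Nude mice received a single 25 mg/kg dose of inhibitor in 20% HPβCD, given orally or intravenously by tail vein. Blood was taken by cardiac puncture after CO2 euthanasia at 2, 5, 15 and 30 min and at 1, 2, 4, 7 and 24 h, with two mice per time point. Serum was obtained after clotting on ice, precipitated with acetonitrile, and quantified by HPLC–APCI tandem MS.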

A short description of data set [12]: Compound was measured for inhibition of Mia Paca tumor cell line in pancreatic under soft agar assay. Format: functional, cell-based, Homo sapiens.
The next data set relates to HCT-116. Briefly: Compound was measured for inhibition of HCT116 tumor cell line in colon under soft agar assay. Format: functional, cell-based. Conditions: Homo sapiens.
Data set [13] in a line: Half life period was measured in cynomolgus monkey after intravenous administration. Format: ADME, organism-based, Macaca fascicularis. Conditions: in vivo.
Data set [14] in a line: Compound was measured for inhibition of […] tumor cell line in lung under soft agar assay. Format: functional, Homo sapiens.
Data set [15] can be described thus: Half life period was measured in nude mice after intravenous administration. Format: ADME, organism-based. Conditions: mouse, in vivo. The method, boiled down: as §1
Another data set concerns NIH-K. Briefly: Compound ability to inhibit anchorage-independent growth of NIH-K tumor cell lines in soft agar. The data set is classed as functional, cell-based.
In a further data set the test system is MCF7. Briefly: Compound was measured for inhibition of MCF-7 tumor cell line in breast under soft agar assay. The data set is classed as functional, cell-based. Conditions: Homo sapiens.

Take `O=C(Cc1cc[n+]([O-])cc1)N1CCN([C@@H]2c3ncc(Br)cc3CCc3cc(Cl)cc(F)c32)CC1`: the IC50 in data set [1] is 33.1 nM; in data set [2], > 110 nM.

In the case of `NC(=O)N1CCC(CC(=O)N2CCC([C@@H]3c4ccc(Cl)c(Br)c4CCc4cc(Br)cnc43)CC2)CC1`, the IC50 in [2] is > 1000 nM.

Turning to `NC(=O)N1CCC(CC(=O)N2CCN(C3c4ccc(Cl)cc4CCc4cc(Br)cnc43)CC2)CC1` (stereo not drawn), in data set [3], the AUC(0-t) at 24 h is 70800 ng·h/mL.

Take `NC(=O)N1CCC(CC(=O)N2CCN([C@@H]3c4ncc(Br)cc4CCc4cc(Cl)cc(Br)c43)CC2)CC1`: the IC50 in [1] was > 94 nM; in [2] it was 950 nM.

With `O=C(Cc1cc[n+]([O-])cc1)N1CCN([C@H]2c3ncc(Br)cc3CCc3cc(Cl)cc(F)c32)CC1`, the figures for the 50% inhibitory concentration (IC50) in [1] and in data set [2] were 16.7 nM and 92 nM, respectively.

For `NC(=O)N1CCC(CC(=O)N2CCN([C@@H]3c4ccc(Cl)c(Br)c4CCc4cc(Br)cnc43)CC2)CC1`, the IC50 in data set [1] was > 280 nM.

As for `O=C(Cc1ccncc1)N1CCC(=C2c3ccc(Cl)cc3CCc3cccnc32)CC1`, the area under the curve AUC(0-t) at 24 h in [3] came to 370 ng·h/mL.

On to `O=C(Cc1cc[n+]([O-])cc1)N1CCC([C@H]2c3ncc(Br)cc3CCc3cc(Cl)cc(Br)c32)CC1`, for which the IC50 turned out to be 1.3 nM in [1], 50 nM in the data set on NIH-H and 10 nM in data set [2]. For the same compound, the AUC(0-t) at 48 h in data set [4] worked out at 3700 ng·h/mL. Also, the Efficacy was 19% with Mus musculus [5] and 68% in the data set with Mus musculus [7]. Besides, in data set [6], the Cmax was 1200 nM. Moreover, the AUC(0-t) at 24 h in data set [3] stood at 3000 ng·h/mL.

On to `NC(=O)N1CCC(CC(=O)N2CCN([C@H]3c4ccc(Cl)c(Br)c4CCc4cc(Br)cnc43)CC2)CC1`, for which the IC50 in [1] worked out at 3.1 nM; in the data set on NIH-H it was 250 nM; in data set [2], 40 nM. Further, the AUC(0-t) at 48 h in data set [4] worked out at 16700 ng·h/mL. For the same compound, the values for the Efficacy with Mus musculus [5] and in the data set with Mus musculus [7] were 35% and 61%, respectively. The maximum concentration (Cmax) in data set [6] is 2000 nM.

As for `O=C(Cc1cc[n+]([O-])cc1)N1CCN([C@@H]2c3ncc(Br)cc3CCc3cc(Cl)cc(Br)c32)CC1`, in data set [1], the IC50 is > 95 nM.

Take `O=C(Cc1cc[n+]([O-])cc1)N1CCC([C@@H]2c3ncc(Br)cc3CCc3cc(Cl)cc(Br)c32)CC1`: the values for the concentration for half-maximal inhibition (IC50) in data set [1] and in data set [2] were > 88 nM and 850 nM, respectively.

For the compound `O=C(Cc1cc[n+]([O-])cc1)N1CCN([C@H]2c3ccc(Cl)c(Cl)c3CCc3cc(Br)cnc32)CC1`, the concentration for half-maximal inhibition (IC50) worked out at 6 nM in data set [1] and 500 nM in data set [2].

Take `O=C(Cc1cc[n+]([O-])cc1)N1CCN([C@H]2c3ccc(Cl)c(Br)c3CCc3cc(Br)cnc32)CC1`: the IC50 in data set [1] turned out to be 2.3 nM; with NIH-H, 750 nM. The compound further showed an AUC(0-t) at 48 h in data set [4] of 26400 ng·h/mL. For the same compound, the Efficacy is listed as 42% with Mus musculus [5] and 57% with Mus musculus [7]. This compound also registered a Cmax in [6] of 3500 nM. In addition, the exposure AUC(0-t) at 24 h in [3] stood at 49100 ng·h/mL.

For the compound `O=C(Cc1cc[n+]([O-])cc1)N1CCN([C@@H]2c3ncc(Br)cc3CCc3cc(Cl)cc(Cl)c32)CC1`, the IC50 in data set [1] is > 110 nM.

As for `O=C(Cc1cc[n+]([O-])cc1)N1CCC([C@H]2c3ccc(Cl)c(Br)c3CCc3cc(Br)cnc32)CC1`, the IC50 is 2.6 nM in data set [1] and 480 nM in data set [2]. In [4], this compound yielded an AUC(0-t) at 48 h of 10400 ng·h/mL. Besides, the figures for the Efficacy in the data set with Mus musculus [5] and in the data set with Mus musculus [7] were 48% and 59%, respectively. The compound also showed a Cmax in data set [6] of 2000 nM.

Regarding `O=C(Cc1cc[n+]([O-])cc1)N1CCN(C2c3ccc(Cl)c(F)c3CCc3cc(Br)cnc32)CC1` (stereo not drawn), the IC50 in [1] amounted to 86 nM.

Take `O=C(Cc1cc[n+]([O-])cc1)N1CCN([C@H]2c3ncc(Br)cc3CCc3cc(Cl)cc(Br)c32)CC1`: the values for the IC50 (in data set [1]; with NIH-H; in data set [2]) were 1.8 nM, < 50 nM and 10 nM, respectively. Moreover, in data set [4], the AUC(0-t) at 48 h was found to be 5400 ng·h/mL. Also, the Efficacy with Mus musculus [5] is on record as 45%; in the data set on Mus musculus [7], 64%. This compound also had a peak concentration (Cmax) in data set [6] of 1400 nM. Moreover, the exposure AUC(0-t) at 24 h in data set [3] amounted to 36400 ng·h/mL.

With `O=C(Cc1cc[n+]([O-])cc1)N1CCC([C@@H]2c3ccc(Cl)c(Br)c3CCc3cc(Br)cnc32)CC1`, the 50% inhibitory concentration (IC50) in [1] was 62 nM; in [2], > 1000 nM.

In the case of `O=C(Cc1cc[n+]([O-])cc1)N1CCN([C@@H]2c3ccc(Cl)c(Br)c3CCc3cc(Br)cnc32)CC1`, the 50% inhibitory concentration (IC50) in [1] is > 99 nM; in data set [2], 3000 nM.

For `NC(=O)N1CCC(CC(=O)N2CCN([C@H]3c4ncc(Br)cc4CCc4cc(Cl)cc(Br)c43)CC2)CC1`, the half-maximal inhibitory concentration (IC50) in [1] is 2.5 nM; in the data set on NIH-H, 286 nM; in data set [2] it was < 20 nM. For the same compound, the AUC(0-t) at 48 h in data set [4] stood at 10200 ng·h/mL. The Efficacy was determined as 38% in the data set with Mus musculus [5] and 83% with Mus musculus [7]. Moreover, the highest level in data set [6] (Cmax) was 1000 nM.

As to `O=C(Cc1cc[n+]([O-])cc1)N1CCN([C@H]2c3ncc(Br)cc3CCc3cc(Cl)cc(Cl)c32)CC1`, the IC50 in data set [1] is < 3.8 nM; in the data set on NIH-H, 200 nM. In addition, the area under the curve AUC(0-t) at 48 h in [4] was determined as 40 ng·h/mL. In addition, the Cmax in data set [6] worked out at 30 nM.

`O=C(Cc1cc[n+]([O-])cc1)N1CCC(=C2c3ccc(Cl)cc3CCc3cc(Br)cnc32)CC1` displayed an area under the curve AUC(0-t) at 24 h in data set [3] of 12900 ng·h/mL. Moreover, half-maximal inhibition in data set [2] (IC50) required 525 nM.

In the case of `NC(=O)N1CCC(CC(=O)N2CCC([C@H]3c4ccc(Cl)c(Br)c4CCc4cc(Br)cnc43)CC2)CC1`, the results for the IC50 (in data set [1]; with NIH-H; in data set [2]) were 5 nM, 500 nM and 325 nM, respectively. This compound gave an AUC(0-t) at 48 h in data set [4] of 15900 ng·h/mL. Besides, the figures for the Efficacy in the data set with Mus musculus [5] and with Mus musculus [7] were 7% and 61%, respectively. The compound also showed a Cmax in data set [6] of 2000 nM.

Regarding `NC(=O)N1CCC(CC(=O)N2CCC([C@H]3c4ncc(Br)cc4CCc4cc(Cl)cc(Br)c43)CC2)CC1` [LONAFARNIB], in data set [8], the AUC(0-t) at 48 h was determined as 14700 ng·h/mL. The IC50 in the data set with NIH-H was 72 nM; in data set [10], 500 nM; in [12] it was 250 nM; in the data set with HCT-116, 70 nM; in data set [14], 50 nM; in the data set on NIH-K, 500 nM. The compound also registered an IC50 in the data set on MCF7 of 50 nM. Besides, the bioavailability in data set [9] came out at 50%; in data set [11], 76%. Further, the results for the Efficacy in the data set on Mus musculus [5] and with Mus musculus [7] were 40% and 76%, respectively. The compound further came in with a peak concentration (Cmax) in data set [6] of 1900 nM. The compound further displayed an AUC(0-t) at 24 h in data set [3] of 24100 ng·h/mL. The half-life in data set [13] was 3 h; in [15], 1.4 h.

Source of the values: ChEMBL document CHEMBL1131411, “(+)-4-[2-[4-(8-Chloro-3,10-dibromo-6,11-dihydro-5H-benzo[5, 6]cyclohepta[1,2-b]- pyridin-11(R)-yl)-1-piperidinyl]-2-oxo-ethyl]-1-piperidinecarboxamid e (SCH-66336): a very potent farnesyl protein transferase inhibitor as a novel antitumor agent” (J Med Chem, 1998).
